Screening data (PubChem)
Only some compounds are listed: those with a hit (about 4.4% of all), similar ones and a draw of the others.
NR3A LBD binder: modulates the human NR3A ligand-binding domain. NR3A LBD differential scanning fluorimetry, Tm shift; 0% = protein alone, 100% = glycine-bound protein. 340,000 tested, 2.5% active. Tm shift relative to glycine control, % at 25 µM;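 active means melting temperature shift of at least 10% of the positive control shift, at one fixed dose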
MPTP inh: permeability transition pore inhibition | inhibition, % at 10 µM | 360,000 tested, 1.4% active | isolated mouse mitochondria, Ca2+ swelling absorbance, 30 min;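 active means inhibition of 50% or more, scaled per plate between neutral and stimulator controls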;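 further: 0% = DMSO wells given calcium and 100% = 1 mM EGTA wells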
SENP1 inh: blocks the human SENP1 SUMO protease catalytic domain | Q9P0U3 | recombinant SENP1 catalytic domain, CyPet-SUMO1-YPet FRET cleavage | inhibition, % at 10 µM | 360,000 tested, 0.21% active;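 active means inhibition at least 30% at 10 µM, raw YFP signal under a set limit, fluorescence ratio 0.5 to 1.5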;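 further: 0% = enzyme with DMSO and 100% = no enzyme wells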
Target sequence (Q9P0U3 419-644 limits assumed): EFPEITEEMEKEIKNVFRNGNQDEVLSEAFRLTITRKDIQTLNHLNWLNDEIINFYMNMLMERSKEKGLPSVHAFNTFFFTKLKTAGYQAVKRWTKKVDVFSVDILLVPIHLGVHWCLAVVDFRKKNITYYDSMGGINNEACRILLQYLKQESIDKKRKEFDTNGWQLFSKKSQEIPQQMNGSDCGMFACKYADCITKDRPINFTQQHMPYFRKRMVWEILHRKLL
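Test system: recombinant human SENP1 catalytic domain, His6-tagged / Medium: pH 8 Tris buffer with EDTA, NaCl, BME, BSA, NP40, catalase / Also added: SUMO1 FRET substrate flanked by Cypet and Ypet, 25 nM / Times: 50 min reaction at room temperature / Signal: FRET, CFP and YFP emission / Control set: no-enzyme low control and enzyme-plus-DMSO high control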
EBI2 block: blocks human EBI2 receptor beta-arrestin signaling; EBI2 beta-arrestin recruitment, luminescence, 7a,25-OHC stimulated; inhibition, % at 5 µM; 360,000 tested, 0.81% active; AID 651636; P32249; in the data active means inhibition above about 38%;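 further: enzyme fragment complementation signal reports receptor beta-arrestin coupling in cells; 0% = agonist plus DMSO wells and 100% = wells without agonist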
Target sequence (P32249 whole entry, looked up, the tested form may be a part): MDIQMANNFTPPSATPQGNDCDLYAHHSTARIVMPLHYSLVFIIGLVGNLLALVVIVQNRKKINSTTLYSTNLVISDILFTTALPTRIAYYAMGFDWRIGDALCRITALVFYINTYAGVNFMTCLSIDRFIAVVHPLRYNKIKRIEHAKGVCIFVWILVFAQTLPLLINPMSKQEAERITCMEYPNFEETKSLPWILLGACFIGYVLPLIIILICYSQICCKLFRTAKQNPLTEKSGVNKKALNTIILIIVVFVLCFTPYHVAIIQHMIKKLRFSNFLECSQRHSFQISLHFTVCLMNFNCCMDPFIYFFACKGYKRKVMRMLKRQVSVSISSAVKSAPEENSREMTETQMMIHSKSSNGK
The depositor's hits bear a star; · = no result given.

SMILES	NR3A LBD binder	MPTP inh	SENP1 inh	EBI2 block
CC(=O)c1c(C)nc2ccc(Cl)cn12	4.2	0.2	2.4	-5.4
O=C(NCc1cccnc1)/C(=C\c1ccc(-c2ccc(Cl)c(Cl)c2)o1)S(=O)(=O)c1ccccc1	9.9	1.2	1.6	63.6*
CC(C(=O)Nc1ccc(Cl)cc1)N(C)Cc1cccs1 (stereo not drawn)	-0.3	1.8	-0.5	19.4
CCOC(=O)CCN	-0.1	-0.3	2.3	3.5
COc1cccc(CC(NC(C)=O)C(=O)NC2CCN(c3c(Cc4ccccc4)c(C)nc4ncnn34)CC2)c1 (stereo not drawn)	-1.5	0.8	0.4	-3.2
COc1ccc(-c2csc(Nc3cc(C)ccn3)n2)cc1C	7.5	-0.7	-8.7	19.5
COc1ccc2[nH]c(-c3ccccc3)cc2c1	11.8*	0.0	3.8	15.1
CCOc1ccc(NC(=O)c2ccccc2NC(=O)CNC2CCCC(C)C2C)cc1 (stereo not drawn)	13.4*	2.0	-2.8	-10.1
Cc1ccc(N=C2SC(C(=O)Nc3ccc(OC(F)(F)F)cc3)C(N)=C2C(=O)Nc2c(C)cc(C)cc2C)cc1 (stereo not drawn)	35.5*	39.8	-3.2	23.1
Cc1cccc(-n2cc(-c3ccc([N+](=O)[O-])cc3)[nH]c2=S)c1	-3.8	0.4	23.2	-4.0
COC(=O)C1OC(OC2CC[C@]3(C)C(CC[C@@]4(C)[C@@H]3CC=C3[C@@H]5CC(C)(C)CC[C@]5(C(=O)OC5OC(CO)C(O)C(O)C5O)CC[C@]34C)C2(C)C)C(O)C(O)C1O[C@H]1OCC(O)C(O)C1O (stereo partly drawn)	14.6*	-9.8	0.5	-9.4
COc1ccccc1C(=O)COC(=O)c1nc2nc(C)cc(C)n2n1	-0.4	-1.4	-1.3	-3.0
Cc1ccc2[nH]c(O)c(N=NC(=O)CCc3ccccc3)c2c1Br	17.1*	12.7	0.4	9.7
CC(OC(=O)CCCCCN=C1NS(=O)(=O)c2ccccc21)C(=O)Nc1cc(Cl)cc(Cl)c1 (stereo not drawn)	17.8*	21.0	0.6	7.6
CCOc1ccccc1N(C(=O)c1snc(C(N)=O)c1N)C(C(=O)NC1CCCC1)c1ccco1 (stereo not drawn)	-2.4	-1.8	-20.4	6.8
COc1ccc(CCN2CC(C(=O)NCc3ccc(F)cc3)CC2=O)cc1OC (stereo not drawn)	-1.6	0.6	1.5	-3.4
Cc1ccc(S(=O)(=O)N2CCCCC2)cc1C(=O)N(CCc1ccccc1)Cc1ccccc1	0.5	-1.3	-0.7	23.1
CC(C)CCNC(=O)C1(O)c2ccccc2NC(=O)N1c1ccc(Cl)cc1 (stereo not drawn)	3.9	36.1	3.0	-5.5
O=C(N/N=C\c1ccc(-c2ccc([N+](=O)[O-])cc2)o1)C1COc2ccccc2O1 (stereo not drawn)	25.3*	1.7	-29.1	0.6
CCOC(=O)c1ccc(/C=C2/C=C(c3ccccc3)N(c3ccc(Cl)c(C(=O)O)c3)C2=O)cc1	21.3*	8.0	-25.6	1.8
COc1cc2nc(Nc3ccc(C)c(C)c3)nc(N)c2cc1OC	15.6*	-2.2	-2.7	-1.8
O=C(CSCc1c(F)cccc1Cl)NCc1cccnc1	11.5*	0.6	2.0	4.4
CC(C)(C)OC(=O)C[C@H]1C/C=C\C[C@@H](CC(=O)N(CCO)Cc2ccccc2)C(=O)N[C@H](Cc2ccccc2)COC1=O	-0.6	0.0	-1.2	10.1
COc1cc(OC)cc(-c2cc3ccc(OC)cc3cn2)c1	9.0	0.5	0.2	18.5
COC(=O)c1ccc2c(c1)C(=O)/C(=C/c1ccc(O)cc1)O2	7.8	11.2	-26.0	-2.2
SMILES	NR3A LBD binder	MPTP inh	SENP1 inh	EBI2 block
Nc1nc(/C=C/c2ccc(F)cc2)nc(-c2ccccc2O)n1	16.1*	1.8	-0.2	7.0
O=C(COc1ccccc1)Nc1ccccc1NS(=O)(=O)c1cccs1	-7.6	8.6	3.1	10.2
CCCCC(=O)Nc1ccccc1CC	-5.4	1.8	3.5	-8.4
O=C(Nc1ccc(Br)cc1)c1cccn1-c1ncc(C(F)(F)F)cc1Cl	13.5*	4.6	0.6	-0.4
COc1ccc(-c2coc(CCC(=O)N3CCN(c4cc(C)ccc4C)CC3)n2)cc1	1.6	3.0	-7.6	-1.9
CCN1C(=O)C(CC(=O)Nc2ccc(OC)cc2)N(Cc2ccc3c(c2)OCO3)C1=S (stereo not drawn)	21.8*	0.0	1.4	-6.7
CC(C(=O)NCc1ccccn1)c1ccc([N+](=O)[O-])cc1 (stereo not drawn)	0.5	-1.6	-0.4	6.0
COc1ccc(Cl)cc1Nc1nc(-c2cccnc2)cs1	23.6*	0.4	3.4	20.9
Cc1cc(Cl)ccc1NC(=O)C1COc2ccccc2O1 (stereo not drawn)	-2.9	0.2	4.6	7.9
COc1ccc(CN(C(=O)COc2ccccc2)c2ccccc2C(=O)O)cc1	1.5	-1.0	1.0	-4.7
CNC(=S)Nc1ccc(-c2nc3ccc(C)cc3s2)cc1	28.3*	1.9	-58.9	20.7
O=C(c1ccco1)N1CCN(Cc2nnnn2CCc2ccccc2)CC1	13.0*	-0.2	2.0	-5.1
COc1ccccc1-n1c(SCC(=O)NC2CCS(=O)(=O)C2)nc2cc([N+](=O)[O-])ccc21 (stereo not drawn)	0.1	0.8	1.7	-3.4
Cc1[nH]c2ccccc2c1N=Nc1ccccc1F	13.0*	3.0	-3.0	14.7
Cc1ccc(Nc2nnc(SCC(=O)Nc3ncc(S(=O)(=O)c4ccc([N+](=O)[O-])cc4)s3)s2)cc1	16.0*	3.4	5.3	4.1
COc1ccc(OC)c(C(=O)c2ccc(C(=O)Nc3cccc4ccccc34)cc2)c1	0.4	1.7	1.5	4.5
CC(=O)Nc1cccc(NC(=O)c2cc(-c3cccnc3)nc3ccc(Cl)cc23)c1	1.0	0.1	1.8	-9.6
CCOC(=O)c1sc2nc(-c3cccnc3)ccc2c1N	19.6*	1.6	-30.7	11.0
CCOc1ccc(OCCSc2nc3ccccc3o2)cc1	20.9*	1.3	3.2	-0.6
CCOc1ccccc1OCCCC(=O)OCC(=O)Nc1cccc(Cl)c1	-7.8	1.8	0.9	-3.3
COc1cc(NC(=O)c2ccc(-c3cccc(F)c3)o2)ccc1NC(=O)c1ccccc1Cl	23.2*	0.2	-2.7	0.1
CCOc1ccc(-c2nnc3ccc(SCC(=O)Nc4nc5ccc(C)cc5s4)nn23)cc1	21.5*	1.6	-1.7	2.8
CC(C)(C)OC(=O)N1CCC[C@H]1c1nnc(SCC(=O)Nc2ccc(Br)cc2)o1	29.2*	0.8	0.2	16.3
CCOc1cc(/C=N/O)ccc1OCc1ccc([N+](=O)[O-])cc1	-2.6	-0.8	3.4	-0.6
Oc1ccc(C[C@H]2CNC(=S)N2CC2CCCN2C[C@H](Cc2ccccc2)N2C[C@H](Cc3ccc(O)cc3)N(CC3CCCCCC3)C2=S)cc1 (stereo partly drawn)	33.2*	0.5	-2.6	7.3
SMILES	NR3A LBD binder	MPTP inh	SENP1 inh	EBI2 block
CS(=O)(=O)c1ccc2nc(NC(=O)c3ccc(NS(=O)(=O)c4ccc(F)c(F)c4)cc3)sc2c1	23.6*	5.0	0.4	-8.4
COc1ccc(OC)c(N(CC(=O)N2CCCC2)S(=O)(=O)c2ccccc2)c1	0.2	-1.2	0.5	-16.4
CC(C)c1cccc(C(C)C)c1OC(=O)[C@H]1OC(C(C)(C)C)=C[C@@H]1c1ccccc1	15.7*	1.2	3.4	-6.6
COc1ccc(N2CSC3=C(C#N)C(c4cccs4)CC(=O)N3C2)cc1 (stereo not drawn)	18.6*	2.0	-0.1	-1.3
O=C(Nc1ccc(-c2csc(Nc3ccc(Cl)cc3)n2)cc1)c1ccccc1	-1.3	2.4	2.0	-0.4
COc1ccc(/C(C)=N/N=C(\C)c2ccc(OC)cc2OC)c(OC)c1	12.2*	2.2	1.2	-4.0
COc1ccc(-n2c(Cc3cccn3C)nnc2SCC(=O)Nc2ccc(F)cc2F)cc1	-2.7	-2.3	1.7	33.7
COc1ccc(N(CC(=O)Nc2cccnc2)S(=O)(=O)c2ccc(C)cc2)cc1Cl	-5.0	-0.2	0.1	7.2
